Source: ChEMBL document CHEMBL1154249, “Semisynthesis and biological evaluation of abietane-type diterpenes. Revision of the structure of rosmaquinone” (J Nat Prod, 2009)
≈ marks a conversion by molar mass, not a printed value.

Legend:
A549 [1] = experiment: Cytotoxicity against human A549 cells at exponential phase of growth after 48 hrs by MTT assay; format: functional, cell-based
Procedure, shortened: (§1)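 Monolayers grown in DMEM with 5% fetal calf serum and penicillin-streptomycin at 37 °C, 5% CO2. 2×10^4 cells/well in lag or log phase were exposed for 48 h to a concentration series of compounds predissolved in DMSO. MTT formazan was dissolved in DMSO and read at 550 nm. IC50 taken from the curve; three independent experiments.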

HeLa [2] = experiment: Cytotoxicity against human HeLa cells at lag phase of growth after 48 hrs by MTT assay; format: functional, cell-based; procedure, shortened: as §1
HEp-2 [3] = experiment: Cytotoxicity against human Hep2 cells at lag phase of growth after 48 hrs by MTT assay; format: functional, cell-based; procedure, shortened: as §1
MCF7 [4] = experiment: Cytotoxicity against human MCF7 cells at lag phase of growth after 48 hrs by MTT assay; format: functional, cell-based; procedure, shortened: as §1
Vero [5] = experiment: Cytotoxicity against african green monkey Vero cells at lag phase of growth after 48 hrs by MTT assay; format: cell-based, Chlorocebus sabaeus; procedure, shortened: as §1
HEp-2 [6] = experiment: Cytotoxicity against human Hep2 cells at exponential phase of growth after 48 hrs by MTT assay; format: functional, cell-based; procedure, shortened: as §1
Vero [7] = experiment: Cytotoxicity against african green monkey Vero cells at exponential phase of growth after 48 hrs by MTT assay; format: cell-based, Chlorocebus sabaeus; procedure, shortened: as §1
A549 [8] = experiment: Cytotoxicity against human A549 cells at lag phase of growth after 48 hrs by MTT assay; format: functional, cell-based; details: Homo sapiens, A549, 48 h; read-out: IC50; procedure, shortened: as §1
MCF7 [9] = experiment: Cytotoxicity against human […] cells at exponential phase of growth after 48 hrs by MTT assay; format: functional, cell-based; procedure, shortened: as §1
HeLa [10] = experiment: Cytotoxicity against human HeLa cells at exponential phase of growth after 48 hrs by MTT assay; format: functional, cell-based; procedure, shortened: as §1
Bacillus subtilis = experiment: Antibacterial activity against Bacillus subtilis ATCC 6051 after 24 hrs by broth dilution assay; format: functional
[11] = system: Mycolicibacterium smegmatis; experiment: Antibacterial activity against Mycobacterium smegmatis ATCC 19420 after 48 hrs by broth dilution assay; format: functional; details: ATCC 19420, 48 h
Procedure, shortened: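 Brain heart infusion broth with 0.06% Tween 80, 37 °C on a rotary shaker, inoculum about (1-5) × 10^5 cfu/mL, DMSO ≤1% v/v with matched controls, in triplicate. OD550 monitored.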

Salmonella = experiment: Antibacterial activity against Salmonella CECT 4569 after 24 hrs by broth dilution assay; format: functional; details: CECT 4569, 24 h
Procedure, shortened: (§2)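 Microdilution in nutrient broth at 37 °C, about (1-5) × 10^5 cfu/mL inoculum, compounds in DMSO (≤1% v/v, matched DMSO controls), in triplicate. Growth followed by OD550. Wells without visible growth after 24 h on a rotary shaker were subcultured in duplicate onto nutrient agar and colonies counted after overnight incubation. MIC is the lowest concentration inhibiting growth at 24 h.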

[12] = system: Staphylococcus epidermidis; experiment: Antibacterial activity against Staphylococcus epidermidis ATCC 14990 after 24 hrs by broth dilution assay; format: functional; procedure, shortened: as §2
Bacillus cereus = experiment: Antibacterial activity against Bacillus cereus ATCC 21772 after 24 hrs by broth dilution assay; format: functional
Escherichia coli = experiment: Antibacterial activity against Escherichia coli ATCC 9637 after 24 hrs by broth dilution assay; format: functional; details: ATCC 9637, 24 h; procedure, shortened: as §2
Proteus mirabilis = experiment: Antibacterial activity against Proteus mirabilis CECT 170 after 24 hrs by broth dilution assay; format: functional; details: CECT 170, 24 h; procedure, shortened: as §2
Pseudomonas aeruginosa = experiment: Antibacterial activity against Pseudomonas aeruginosa AK958 after 24 hrs by broth dilution assay; format: functional; details: AK958, 24 h; procedure, shortened: as §2
Staphylococcus aureus = experiment: Antibacterial activity against Staphylococcus aureus ATCC 6538 after 24 hrs by broth dilution assay; format: functional
Enterococcus faecalis = experiment: Antibacterial activity against Enterococcus faecalis ATCC 29212 after 24 hrs by broth dilution assay; format: functional; details: ATCC 29212, 24 h
Procedure, shortened: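 Microdilution in brain heart infusion broth, shaken at 37 °C, about (1-5) × 10^5 cfu/mL start, DMSO ≤1% v/v with matched controls, in triplicate. OD550 read. Clear wells at 24 h were subcultured in duplicate onto brain heart infusion agar and counted after overnight incubation. MIC is the lowest concentration giving growth inhibition.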

Candida albicans = experiment: Antibacterial activity against Candida albicans CECT 1039 after 24 hrs by broth dilution assay
[13] = Homo sapiens, A549, 48 h, read-out: IC50
[14] = Homo sapiens, HeLa, 48 h, read-out: IC50
[15] = Homo sapiens, HEp-2, 48 h, read-out: IC50
[16] = Homo sapiens, MCF7, 48 h, read-out: IC50
[17] = Chlorocebus sabaeus, Vero, 48 h, read-out: IC50

SMILES | IC50 (A549 [1]; [13]) [µM] | IC50 (HeLa [2]; [14]) [µM] | IC50 (HEp-2 [3]; [15]) [µM] | IC50 (MCF7 [4]; [16]) [µM] | IC50 (Vero [5]; [17]) [µM] | IC50 (HEp-2 [6]; [15]) [µM] | IC50 (Vero [7]; [17]) [µM] | IC50 (MCF7 [9]; [16]) [µM] | IC50 (HeLa [10]; [14]) [µM] | MIC (Bacillus subtilis) [µg/mL] | MIC [11] [µg/mL] | MIC (Salmonella) [µg/mL] | MIC [12] [µg/mL] | MI50 (Bacillus cereus) [µg/mL] | MIC (Escherichia coli) [µg/mL] | MIC (Proteus mirabilis) [µg/mL] | MIC (Pseudomonas aeruginosa) [µg/mL] | MIC (Staphylococcus aureus) [µg/mL] | MIC (Enterococcus faecalis) [µg/mL] | MIC (Candida albicans) [µg/mL] | further results
Sc1ncnc2nc[nH]c12 [MERCAPTOPURINE ANHYDROUS] | 49.3 | 2.9 | 431 | 1.4 | 67.5 | 318 | 119 | 5.8 | 4.1 |  |  |  |  |  |  |  |  |  |  |  | IC50 (A549 [8]): 47 µM
COc1c2c(c(O)c3c1[C@@H](C)CO3)[C@@]13CCCC(C)(C)[C@@H]1C[C@@H]2OC3=O |  |  |  |  |  |  |  |  |  | >40 | > 40 | > 40 | >40 | >40 | > 40 | > 40 | > 40 | >40 | > 40 | >40 | IC50 (A549 [1]; a549): Not Active; IC50 (HeLa [2]; hela): Not Active; IC50 (HEp-2 [3]; hep-2): Not Active; IC50 (MCF7 [4]; mcf7): Not Active; IC50 (Vero [5]; vero): Not Active; IC50 (HEp-2 [6]; hep-2): Not Active; IC50 (Vero [7]; vero): Not Active; IC50 (MCF7 [9]; mcf7): Not Active; IC50 (HeLa [10]; hela): Not Active
CC(C)c1cc2c(c(O)c1O)[C@@]1(C(=O)O)CCCC(C)(C)[C@@H]1C[C@H]2Sc1ccccc1 |  | 4.8 | 15.2 |  | 6.1 | 18.9 | 21.1 |  | 11.1 |  |  |  |  |  |  |  |  |  |  |  | 
COC(=O)C1=C2C=C(C(C)C)COC2(O)[C@H]2OC(=O)[C@@]13CCCC(C)(C)[C@H]23 (stereo partly specified) | 39.4 | > 60 | > 60 | > 60 | > 60 | > 60 | > 60 | 42.6 | > 60 | >40 | > 40 | > 40 | >40 | >40 | > 40 | > 40 | > 40 | >40 | > 40 | >40 | IC50 (A549 [8]): > 60 µM
CC(=O)OC[C@H](C)C1=C(OC(C)=O)C(O)C2=C(C1=O)[C@@H]1C[C@H]3C(C)(C)CCC[C@]23C(=O)O1 (stereo partly specified) |  | 33.8 | > 45 | > 45 | > 45 | > 45 | > 45 | > 45 | 40.5 | >40 | > 40 | > 40 | >40 | >40 | > 40 | > 40 | > 40 | >40 | > 40 | >40 | 
CO/N=C(\C(=O)N[C@@H]1C(=O)N2C(C(=O)O)=C(COC(C)=O)CS[C@H]12)c1csc(N)n1 [CEFOTAXIME] |  |  |  |  |  |  |  |  |  |  | > 40 | > 40 |  |  | > 40 | > 40 | > 40 |  | > 40 |  | MIC (Bacillus subtilis; Bacillus subtilis, ATCC 6051, 24 h, read-out: MIC): 8 µg/mL (≈ 17.6 µM); MIC ([12]; Staphylococcus epidermidis, ATCC 14990, 24 h, read-out: MIC): 2.5 µg/mL (≈ 5.49 µM); MIC (Bacillus cereus; Bacillus cereus, ATCC 21772, 24 h): 10 µg/mL (≈ 22 µM); MIC (Staphylococcus aureus; Staphylococcus aureus, ATCC 6538, 24 h, read-out: MIC): 1.25 µg/mL (≈ 2.74 µM)
CC(C)C1=CC2=C(C(=O)C1=O)[C@@]13CCCC(C)(C)[C@@H]1[C@@H](O)[C@@H]2OC3=O [ISOROSMAQUINONE] |  | 25 | 39.5 |  | > 60 | 39.2 | > 60 |  | 30.8 |  |  |  |  |  |  |  |  |  |  |  | 
Cc1coc2c1C(=O)C1=C(C2=O)[C@@]23CCCC(C)(C)[C@@H]2C[C@@H]1OC3=O | > 58.8 | > 58.8 |  | > 58.8 | > 58.8 |  | > 58.8 | > 58.8 | > 58.8 | >40 | > 40 | > 40 | >40 | >40 | > 40 | > 40 | > 40 | >40 | > 40 | >40 | IC50 (A549 [8]): 48.8 µM
COC(=O)C1=C(/C=C(\C(=O)OC)C(C)C)[C@@H]2C[C@H]3C(C)(C)CCC[C@]13C(=O)O2 |  |  |  |  |  |  |  |  |  | >40 | > 40 | > 40 | >40 | >40 | > 40 | > 40 | > 40 | >40 | > 40 | >40 | IC50 (A549 [1]; a549): Not Active; IC50 (HeLa [2]; hela): Not Active; IC50 (HEp-2 [3]; hep-2): Not Active; IC50 (MCF7 [4]; mcf7): Not Active; IC50 (Vero [5]; vero): Not Active; IC50 (HEp-2 [6]; hep-2): Not Active; IC50 (Vero [7]; vero): Not Active; IC50 (MCF7 [9]; mcf7): Not Active; IC50 (HeLa [10]; hela): Not Active
CC(C)C1=CC2=C(C(=O)C1=O)[C@@]13CCCC(C)(C)[C@@H]1C[C@@H]2OC3=O |  | > 60 | > 60 |  |  | > 60 |  |  | 40.2 | >40 | > 40 | > 40 | >40 | >40 | > 40 | > 40 | > 40 | >40 | > 40 | >40 | 
